Assay results taken from ChEMBL document CHEMBL5058577, “EUbOPEN Chemogenomics Library 2 (Multiplex)” (2022).

System: Fibroblast
Test: Multiplex assay against human fibroblast
Type: toxicity, cell-based
How it was run: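 Live cells were stained at seeding with Hoechst33342, BioTracker Green Microtubule Cytoskeleton Dye, MitoTracker Red and Annexin V Alexa Fluor 680. Following compound addition, they were imaged on a CQ1 microscope at 37°C and 5% CO2 and gated by CellPathfinder machine learning into Hoechst high-intensity objects or normal cells, with normal cells split into healthy, pyknosed or fragmented nuclei and pyknosed cells into mitotic or apoptotic. Tubulin, mitochondrial-mass and membrane-permeability phenotypes are per cents of healthy-nucleus cells.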

[1] = 12 h, 1 µM, compound concentration 1 uM, replicate 1
[2] = 12 h, 1 µM, compound concentration 1 uM, replicate 2
[3] = 12 h, 10 µM, compound concentration 10 uM, replicate 1
[4] = 12 h, 10 µM, compound concentration 10 uM, replicate 2
[5] = 24 h, 1 µM, compound concentration 1 uM, replicate 1
[6] = 24 h, 1 µM, compound concentration 1 uM, replicate 2
[7] = 24 h, 10 µM, compound concentration 10 uM, replicate 1
[8] = 24 h, 10 µM, compound concentration 10 uM, replicate 2
[9] = 48 h, 1 µM, compound concentration 1 uM, replicate 1
[10] = 48 h, 1 µM, compound concentration 1 uM, replicate 2
[11] = 48 h, 10 µM, compound concentration 10 uM, replicate 1
[12] = 48 h, 10 µM, compound concentration 10 uM, replicate 2

Cc1ccc(C(C)(O)c2nc3ccccc3s2)c(C)c1 (centres undefined)
Population Apoptotic (%) [1]: 50%
Population Fragmented Nuclei (%) [1]: 8%
Population Healthy Nuclei (%) [1]: 78%
Population Hoechst High Intensity Objects (%) [1]: 0%
Population Membrane Permeable-Phenotype (%) [1]: 0%
Population Mitochondria Different-Phenotype (%) [1]: 5%
Population Mitotic Cells (%) [1]: 50%
Population Normal (%) [1]: 99%
Population Pyknosed Nuclei (%) [1]: 12%
Population Tubulin-Different-Phenotype (%) [1]: 29%
Total Cell Count [1]: 125
Population Apoptotic (%) [2]: 44%
Population Fragmented Nuclei (%) [2]: 22%
Population Healthy Nuclei (%) [2]: 48%
Population Hoechst High Intensity Objects (%) [2]: 5%
Population Membrane Permeable-Phenotype (%) [2]: 3%
Population Mitochondria Different-Phenotype (%) [2]: 6%
Population Mitotic Cells (%) [2]: 56%
Population Normal (%) [2]: 95%
Population Pyknosed Nuclei (%) [2]: 29%
Population Tubulin-Different-Phenotype (%) [2]: 36%
Total Cell Count [2]: 180
Population Apoptotic (%) [3]: 44%
Population Fragmented Nuclei (%) [3]: 11%
Population Healthy Nuclei (%) [3]: 72%
Population Hoechst High Intensity Objects (%) [3]: 1%
Population Membrane Permeable-Phenotype (%) [3]: 0%
Population Mitochondria Different-Phenotype (%) [3]: 5%
Population Mitotic Cells (%) [3]: 56%
Population Normal (%) [3]: 98%
Population Pyknosed Nuclei (%) [3]: 16%
Population Tubulin-Different-Phenotype (%) [3]: 24%
Total Cell Count [3]: 153
Population Apoptotic (%) [4]: 22%
Population Fragmented Nuclei (%) [4]: 31%
Population Healthy Nuclei (%) [4]: 43%
Population Hoechst High Intensity Objects (%) [4]: 7%
Population Membrane Permeable-Phenotype (%) [4]: 15%
Population Mitochondria Different-Phenotype (%) [4]: 6%
Population Mitotic Cells (%) [4]: 77%
Population Normal (%) [4]: 92%
Population Pyknosed Nuclei (%) [4]: 25%
Population Tubulin-Different-Phenotype (%) [4]: 60%
Total Cell Count [4]: 149
Population Apoptotic (%) [5]: 31%
Population Fragmented Nuclei (%) [5]: 13%
Population Healthy Nuclei (%) [5]: 73%
Population Hoechst High Intensity Objects (%) [5]: 0%
Population Membrane Permeable-Phenotype (%) [5]: 2%
Population Mitochondria Different-Phenotype (%) [5]: 7%
Population Mitotic Cells (%) [5]: 68%
Population Normal (%) [5]: 99%
Population Pyknosed Nuclei (%) [5]: 13%
Population Tubulin-Different-Phenotype (%) [5]: 22%
Total Cell Count [5]: 139
Population Apoptotic (%) [6]: 47%
Population Fragmented Nuclei (%) [6]: 25%
Population Healthy Nuclei (%) [6]: 54%
Population Hoechst High Intensity Objects (%) [6]: 5%
Population Membrane Permeable-Phenotype (%) [6]: 11%
Population Mitochondria Different-Phenotype (%) [6]: 5%
Population Mitotic Cells (%) [6]: 52%
Population Normal (%) [6]: 94%
Population Pyknosed Nuclei (%) [6]: 20%
Population Tubulin-Different-Phenotype (%) [6]: 43%
Total Cell Count [6]: 173
Population Apoptotic (%) [7]: 55%
Population Fragmented Nuclei (%) [7]: 13%
Population Healthy Nuclei (%) [7]: 74%
Population Hoechst High Intensity Objects (%) [7]: 4%
Population Membrane Permeable-Phenotype (%) [7]: 3%
Population Mitochondria Different-Phenotype (%) [7]: 6%
Population Mitotic Cells (%) [7]: 44%
Population Normal (%) [7]: 95%
Population Pyknosed Nuclei (%) [7]: 12%
Population Tubulin-Different-Phenotype (%) [7]: 24%
Total Cell Count [7]: 152
Population Apoptotic (%) [8]: 38%
Population Fragmented Nuclei (%) [8]: 27%
Population Healthy Nuclei (%) [8]: 46%
Population Hoechst High Intensity Objects (%) [8]: 6%
Population Membrane Permeable-Phenotype (%) [8]: 12%
Population Mitochondria Different-Phenotype (%) [8]: 9%
Population Mitotic Cells (%) [8]: 61%
Population Normal (%) [8]: 93%
Population Pyknosed Nuclei (%) [8]: 25%
Population Tubulin-Different-Phenotype (%) [8]: 61%
Total Cell Count [8]: 143
Population Apoptotic (%) [9]: 33%
Population Fragmented Nuclei (%) [9]: 16%
Population Healthy Nuclei (%) [9]: 73%
Population Hoechst High Intensity Objects (%) [9]: 4%
Population Membrane Permeable-Phenotype (%) [9]: 0%
Population Mitochondria Different-Phenotype (%) [9]: 3%
Population Mitotic Cells (%) [9]: 66%
Population Normal (%) [9]: 95%
Population Pyknosed Nuclei (%) [9]: 9%
Population Tubulin-Different-Phenotype (%) [9]: 16%
Total Cell Count [9]: 129
Population Apoptotic (%) [10]: 50%
Population Fragmented Nuclei (%) [10]: 28%
Population Healthy Nuclei (%) [10]: 57%
Population Hoechst High Intensity Objects (%) [10]: 3%
Population Membrane Permeable-Phenotype (%) [10]: 5%
Population Mitochondria Different-Phenotype (%) [10]: 6%
Population Mitotic Cells (%) [10]: 50%
Population Normal (%) [10]: 96%
Population Pyknosed Nuclei (%) [10]: 14%
Population Tubulin-Different-Phenotype (%) [10]: 39%
Total Cell Count [10]: 174
Population Apoptotic (%) [11]: 53%
Population Fragmented Nuclei (%) [11]: 22%
Population Healthy Nuclei (%) [11]: 68%
Population Hoechst High Intensity Objects (%) [11]: 7%
Population Membrane Permeable-Phenotype (%) [11]: 2%
Population Mitochondria Different-Phenotype (%) [11]: 6%
Population Mitotic Cells (%) [11]: 46%
Population Normal (%) [11]: 92%
Population Pyknosed Nuclei (%) [11]: 9%
Population Tubulin-Different-Phenotype (%) [11]: 27%
Total Cell Count [11]: 156
Population Apoptotic (%) [12]: 43%
Population Fragmented Nuclei (%) [12]: 34%
Population Healthy Nuclei (%) [12]: 53%
Population Membrane Permeable-Phenotype (%) [12]: 7%
Population Mitochondria Different-Phenotype (%) [12]: 7%
Population Mitotic Cells (%) [12]: 56%
Population Pyknosed Nuclei (%) [12]: 12%
Population Tubulin-Different-Phenotype (%) [12]: 64%
Total Cell Count [12]: 143

CN(C)c1ccnc2sc3c(=O)n(N4CCCCCC4)cnc3c12
Population Apoptotic (%) [1]: 42%
Population Fragmented Nuclei (%) [1]: 17%
Population Healthy Nuclei (%) [1]: 64%
Population Hoechst High Intensity Objects (%) [1]: 3%
Population Membrane Permeable-Phenotype (%) [1]: 1%
Population Mitochondria Different-Phenotype (%) [1]: 3%
Population Mitotic Cells (%) [1]: 57%
Population Normal (%) [1]: 96%
Population Pyknosed Nuclei (%) [1]: 18%
Population Tubulin-Different-Phenotype (%) [1]: 29%
Total Cell Count [1]: 144
Population Apoptotic (%) [2]: 30%
Population Fragmented Nuclei (%) [2]: 28%
Population Healthy Nuclei (%) [2]: 51%
Population Hoechst High Intensity Objects (%) [2]: 6%
Population Membrane Permeable-Phenotype (%) [2]: 10%
Population Mitotic Cells (%) [2]: 70%
Population Normal (%) [2]: 93%
Population Pyknosed Nuclei (%) [2]: 19%
Population Tubulin-Different-Phenotype (%) [2]: 44%
Total Cell Count [2]: 162
Population Apoptotic (%) [3]: 44%
Population Fragmented Nuclei (%) [3]: 14%
Population Healthy Nuclei (%) [3]: 58%
Population Hoechst High Intensity Objects (%) [3]: 5%
Population Membrane Permeable-Phenotype (%) [3]: 1%
Population Mitochondria Different-Phenotype (%) [3]: 14%
Population Mitotic Cells (%) [3]: 55%
Population Normal (%) [3]: 94%
Population Pyknosed Nuclei (%) [3]: 27%
Population Tubulin-Different-Phenotype (%) [3]: 75%
Total Cell Count [3]: 141
Population Apoptotic (%) [4]: 49%
Population Fragmented Nuclei (%) [4]: 31%
Population Healthy Nuclei (%) [4]: 30%
Population Hoechst High Intensity Objects (%) [4]: 7%
Population Membrane Permeable-Phenotype (%) [4]: 12%
Population Mitotic Cells (%) [4]: 50%
Population Normal (%) [4]: 92%
Population Pyknosed Nuclei (%) [4]: 38%
Total Cell Count [4]: 145
Population Apoptotic (%) [5]: 48%
Population Fragmented Nuclei (%) [5]: 11%
Population Healthy Nuclei (%) [5]: 67%
Population Hoechst High Intensity Objects (%) [5]: 3%
Population Membrane Permeable-Phenotype (%) [5]: 0%
Population Mitochondria Different-Phenotype (%) [5]: 3%
Population Mitotic Cells (%) [5]: 51%
Population Normal (%) [5]: 96%
Population Pyknosed Nuclei (%) [5]: 21%
Population Tubulin-Different-Phenotype (%) [5]: 27%
Total Cell Count [5]: 143
Population Apoptotic (%) [6]: 50%
Population Fragmented Nuclei (%) [6]: 24%
Population Healthy Nuclei (%) [6]: 55%
Population Hoechst High Intensity Objects (%) [6]: 2%
Population Membrane Permeable-Phenotype (%) [6]: 10%
Population Mitochondria Different-Phenotype (%) [6]: 2%
Population Mitotic Cells (%) [6]: 50%
Population Normal (%) [6]: 97%
Population Pyknosed Nuclei (%) [6]: 19%
Population Tubulin-Different-Phenotype (%) [6]: 49%
Total Cell Count [6]: 146
Population Apoptotic (%) [7]: 57%
Population Fragmented Nuclei (%) [7]: 13%
Population Healthy Nuclei (%) [7]: 58%
Population Hoechst High Intensity Objects (%) [7]: 5%
Population Membrane Permeable-Phenotype (%) [7]: 0%
Population Mitochondria Different-Phenotype (%) [7]: 18%
Population Mitotic Cells (%) [7]: 42%
Population Normal (%) [7]: 94%
Population Pyknosed Nuclei (%) [7]: 28%
Population Tubulin-Different-Phenotype (%) [7]: 63%
Total Cell Count [7]: 130
Population Apoptotic (%) [8]: 30%
Population Fragmented Nuclei (%) [8]: 35%
Population Healthy Nuclei (%) [8]: 41%
Population Hoechst High Intensity Objects (%) [8]: 8%
Population Membrane Permeable-Phenotype (%) [8]: 22%
Population Mitochondria Different-Phenotype (%) [8]: 24%
Population Mitotic Cells (%) [8]: 69%
Population Normal (%) [8]: 91%
Population Pyknosed Nuclei (%) [8]: 22%
Population Tubulin-Different-Phenotype (%) [8]: 85%
Total Cell Count [8]: 128
Population Apoptotic (%) [9]: 64%
Population Fragmented Nuclei (%) [9]: 19%
Population Healthy Nuclei (%) [9]: 70%
Population Hoechst High Intensity Objects (%) [9]: 2%
Population Membrane Permeable-Phenotype (%) [9]: 0%
Population Mitochondria Different-Phenotype (%) [9]: 0%
Population Mitotic Cells (%) [9]: 35%
Population Normal (%) [9]: 97%
Population Pyknosed Nuclei (%) [9]: 10%
Population Tubulin-Different-Phenotype (%) [9]: 30%
Total Cell Count [9]: 143
Population Apoptotic (%) [10]: 36%
Population Fragmented Nuclei (%) [10]: 36%
Population Healthy Nuclei (%) [10]: 49%
Population Hoechst High Intensity Objects (%) [10]: 3%
Population Membrane Permeable-Phenotype (%) [10]: 6%
Population Mitochondria Different-Phenotype (%) [10]: 2%
Population Mitotic Cells (%) [10]: 63%
Population Normal (%) [10]: 96%
Population Pyknosed Nuclei (%) [10]: 14%
Population Tubulin-Different-Phenotype (%) [10]: 41%
Total Cell Count [10]: 157
Population Apoptotic (%) [11]: 73%
Population Fragmented Nuclei (%) [11]: 22%
Population Healthy Nuclei (%) [11]: 47%
Population Hoechst High Intensity Objects (%) [11]: 8%
Population Membrane Permeable-Phenotype (%) [11]: 0%
Population Mitochondria Different-Phenotype (%) [11]: 25%
Population Mitotic Cells (%) [11]: 26%
Population Normal (%) [11]: 91%
Population Pyknosed Nuclei (%) [11]: 30%
Population Tubulin-Different-Phenotype (%) [11]: 76%
Total Cell Count [11]: 138
Population Apoptotic (%) [12]: 50%
Population Fragmented Nuclei (%) [12]: 47%
Population Healthy Nuclei (%) [12]: 42%
Population Hoechst High Intensity Objects (%) [12]: 6%
Population Membrane Permeable-Phenotype (%) [12]: 19%
Population Mitochondria Different-Phenotype (%) [12]: 13%
Population Mitotic Cells (%) [12]: 50%
Population Normal (%) [12]: 93%
Population Pyknosed Nuclei (%) [12]: 9%
Population Tubulin-Different-Phenotype (%) [12]: 86%
Total Cell Count [12]: 131
